Experimental data published in ChEMBL document CHEMBL3286131, “Design, synthesis and systematic evaluation of cytotoxic 3-heteroarylisoquinolinamines as topoisomerases inhibitors” (Eur J Med Chem, 2014).
Where “and” joins values, the source holds several entries; their conditions need not be identical. Equal entries are not always repeated. Blank lines part the entries; values can stand above or below the compound they belong to.

How the values were obtained:
[1] = biological target: DNA topoisomerase 2-alpha (Homo sapiens) (UniProt P11388); assay: Inhibition of human DNA topoisomerase-2a-mediated relaxation of supercoiled DNA pBR322 at 20 uM after 4 hrs using ethidium bromide staining by agarose gel electrophoresis analysis
How it was run: (§1)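 Supercoiled pBR322 (200 ng) incubated with human topo IIα (1 unit) ± compound for 30 min at 30 °C. Buffer: 10 mM Tris-HCl pH 7.9, 50 mM NaCl, 50 mM KCl, 5 mM MgCl2, 1 mM EDTA, 1 mM ATP, BSA. Stopped with EDTA. 1% agarose gel run at 25 V for 4 h in TAE, ethidium bromide stain, supercoiled DNA quantified by UV imaging.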

[2] = biological target: T1, DNA topoisomerase 1 (Homo sapiens) (UniProt P11387); assay: Inhibition of recombinant human DNA topoisomerase-1-mediated relaxation of supercoiled DNA pBR322 at 20 uM after 7 hrs using ethidium bromide staining by agarose gel electrophoresis analysis
T1 sequence (whole entry): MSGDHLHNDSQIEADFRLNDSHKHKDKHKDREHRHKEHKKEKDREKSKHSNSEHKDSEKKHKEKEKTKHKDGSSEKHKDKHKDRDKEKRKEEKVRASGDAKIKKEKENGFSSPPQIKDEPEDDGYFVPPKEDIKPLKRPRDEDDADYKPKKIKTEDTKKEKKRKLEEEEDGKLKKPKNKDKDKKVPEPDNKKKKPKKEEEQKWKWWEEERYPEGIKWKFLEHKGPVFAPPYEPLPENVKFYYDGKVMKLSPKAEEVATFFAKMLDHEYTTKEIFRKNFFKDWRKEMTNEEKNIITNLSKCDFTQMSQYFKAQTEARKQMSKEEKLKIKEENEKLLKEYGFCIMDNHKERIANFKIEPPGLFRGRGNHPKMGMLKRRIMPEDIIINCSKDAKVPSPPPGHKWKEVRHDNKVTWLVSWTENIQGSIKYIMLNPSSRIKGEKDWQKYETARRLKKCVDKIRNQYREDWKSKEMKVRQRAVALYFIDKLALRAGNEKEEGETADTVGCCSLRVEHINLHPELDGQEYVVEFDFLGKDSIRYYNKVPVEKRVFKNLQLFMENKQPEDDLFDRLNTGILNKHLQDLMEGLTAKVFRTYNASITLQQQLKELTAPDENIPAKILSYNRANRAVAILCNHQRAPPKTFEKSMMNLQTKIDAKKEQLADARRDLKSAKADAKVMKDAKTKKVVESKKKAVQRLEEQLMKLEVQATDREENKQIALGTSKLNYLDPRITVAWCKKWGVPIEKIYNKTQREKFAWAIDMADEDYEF
How it was run: (§2)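 pBR322 (100 ng) incubated with recombinant human topo I (0.4 units) ± compound for 30 min at 37 °C. Buffer: 10 mM Tris-HCl pH 7.9, 150 mM NaCl, 0.1% BSA, 1 mM spermidine, 5% glycerol. Quenched with sarcosyl stop solution. 1% agarose gel run at 15 V for 7 h in TAE, ethidium bromide stain, supercoiled DNA quantified under UV.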

[3] = biological target: T1, DNA topoisomerase 1 (Homo sapiens); assay: Inhibition of recombinant human DNA topoisomerase-1-mediated relaxation of supercoiled DNA pBR322 at 100 uM after 7 hrs using ethidium bromide staining by agarose gel electrophoresis analysis; how it was run: as §2
[4] = biological target: DNA topoisomerase 2-alpha (Homo sapiens) (UniProt P11388); assay: Inhibition of human DNA topoisomerase-2a-mediated relaxation of supercoiled DNA pBR322 at 100 uM after 4 hrs using ethidium bromide staining by agarose gel electrophoresis analysis; how it was run: as §1
HeLa [5] = assay: Cell cycle arrest in human HeLa cells assessed as accumulation at sub-G0/G1 phase after 24 hrs using […] by flow cytometry analysis relative to control; type: functional, cell-based
How it was run: (§3)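 HeLa cells exposed to graded compound concentrations for 24 h, harvested by centrifugation, PBS-washed twice, fixed overnight on ice in 70% ethanol. Stained with 10 μg/mL propidium iodide plus 0.5 mg/mL RNase and 0.1% Triton X-100 in PBS, 30 min at 37 °C in the dark. Flow cytometry gates: sub-G0/G1, G0/G1, S, G2/M.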

HeLa [6] = assay: Cell cycle arrest in human HeLa cells assessed as accumulation at G2/M phase phase after 24 hrs using […] by flow cytometry analysis relative to control; type: functional, cell-based; how it was run: as §3
T47D = assay: Cytotoxicity against human T47D cells after 2 days; type: functional, cell-based
How it was run: (§4)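 Cells seeded at 2-4 × 10^4 per well in medium with 10% FBS and incubated overnight at 37 °C, 5% CO2. Graded compound concentrations added on day 2. CCK-8 reagent added on day 4 for a further 4 h, absorbance read at 450 nm. IC50 from a four-parameter logistic fit; mean ± S.D. of three experiments run in triplicate.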

HeLa [7] = assay: Cell cycle arrest in human HeLa cells assessed as accumulation at G2/M phase phase at 25 uM after 24 hrs using […] by flow cytometry analysis relative to control; type: functional; how it was run: as §3
HeLa [8] = assay: Cell cycle arrest in human HeLa cells assessed as accumulation at sub-G0/G1 phase at 10 uM after 24 hrs using ethidium bromide staining by flow cytometry analysis relative to control; type: functional; conditions: in the assay text read “propidium iodide staining” for “ethidium bromide staining”; how it was run: as §3
HeLa [9] = assay: Cell cycle arrest in human HeLa cells assessed as accumulation at G0/G1 phase phase at 10 uM after 24 hrs using ethidium bromide staining by flow cytometry analysis relative to control; type: functional; conditions: in the assay text read “propidium iodide staining” for “ethidium bromide staining”; how it was run: as §3
HeLa [10] = assay: Cell cycle arrest in human HeLa cells assessed as accumulation at G0/G1 phase phase at 5 uM after 24 hrs using ethidium bromide staining by flow cytometry analysis relative to control; type: functional; conditions: in the assay text read “propidium iodide staining” for “ethidium bromide staining”; how it was run: as §3
DU-145 = assay: Cytotoxicity against human DU145 cells after 2 days; type: functional, cell-based; how it was run: as §4
HeLa [11] = assay: Cell cycle arrest in human HeLa cells assessed as accumulation at G0/G1 phase phase at 50 uM after 24 hrs using […] by flow cytometry analysis relative to control; type: functional; how it was run: as §3
HeLa [12] = assay: Cell cycle arrest in human HeLa cells assessed as accumulation at S phase phase at 50 uM after 24 hrs using […] by flow cytometry analysis relative to control; type: functional; how it was run: as §3
HeLa [13] = assay: Cell cycle arrest in human HeLa cells assessed as accumulation at G0/G1 phase phase at 25 uM after 24 hrs using […] by flow cytometry analysis relative to control; type: functional; how it was run: as §3
HeLa [14] = assay: Cell cycle arrest in human HeLa cells assessed as accumulation at G2/M phase phase at 10 uM after 24 hrs using ethidium bromide staining by flow cytometry analysis relative to control; type: functional; conditions: in the assay text read “propidium iodide staining” for “ethidium bromide staining”; how it was run: as §3
[15] = Cytotoxicity against human HCT15 cells after 2 days; type: functional, cell-based, HCT-15; how it was run: as §4
HeLa [16] = assay: Cell cycle arrest in human HeLa cells assessed as accumulation at sub-G0/G1 phase at 50 uM after 24 hrs using […] by flow cytometry analysis relative to control; type: functional; how it was run: as §3
HeLa [17] = assay: Cell cycle arrest in human HeLa cells assessed as accumulation at sub-G0/G1 phase at 25 uM after 24 hrs using […] by flow cytometry analysis relative to control; type: functional; how it was run: as §3
HeLa [18] = assay: Cell cycle arrest in human HeLa cells assessed as accumulation at S phase phase at 25 uM after 24 hrs using […] by flow cytometry analysis relative to control; type: functional; how it was run: as §3
[19] = Cytotoxicity against human MCF10A cells after 2 days; type: cell-based, MCF-10A; how it was run: as §4
HeLa [20] = assay: Cell cycle arrest in human HeLa cells assessed as accumulation at G2/M phase phase at 5 uM after 24 hrs using ethidium bromide staining by flow cytometry analysis relative to control; type: functional; conditions: in the assay text read “propidium iodide staining” for “ethidium bromide staining”; how it was run: as §3
HeLa [21] = assay: Cell cycle arrest in human HeLa cells assessed as accumulation at S phase phase at 5 uM after 24 hrs using ethidium bromide staining by flow cytometry analysis relative to control; type: functional; conditions: in the assay text read “propidium iodide staining” for “ethidium bromide staining”; how it was run: as §3
HeLa [22] = assay: Cell cycle arrest in human HeLa cells assessed as accumulation at G2/M phase phase at 50 uM after 24 hrs using […] by flow cytometry analysis relative to control; type: functional; how it was run: as §3
HeLa [23] = assay: Cell cycle arrest in human HeLa cells assessed as accumulation at S phase phase at 10 uM after 24 hrs using ethidium bromide staining by flow cytometry analysis relative to control; type: functional; conditions: in the assay text read “propidium iodide staining” for “ethidium bromide staining”; how it was run: as §3

Chain of DNA topoisomerase 2-alpha (Homo sapiens) (P11388 whole entry): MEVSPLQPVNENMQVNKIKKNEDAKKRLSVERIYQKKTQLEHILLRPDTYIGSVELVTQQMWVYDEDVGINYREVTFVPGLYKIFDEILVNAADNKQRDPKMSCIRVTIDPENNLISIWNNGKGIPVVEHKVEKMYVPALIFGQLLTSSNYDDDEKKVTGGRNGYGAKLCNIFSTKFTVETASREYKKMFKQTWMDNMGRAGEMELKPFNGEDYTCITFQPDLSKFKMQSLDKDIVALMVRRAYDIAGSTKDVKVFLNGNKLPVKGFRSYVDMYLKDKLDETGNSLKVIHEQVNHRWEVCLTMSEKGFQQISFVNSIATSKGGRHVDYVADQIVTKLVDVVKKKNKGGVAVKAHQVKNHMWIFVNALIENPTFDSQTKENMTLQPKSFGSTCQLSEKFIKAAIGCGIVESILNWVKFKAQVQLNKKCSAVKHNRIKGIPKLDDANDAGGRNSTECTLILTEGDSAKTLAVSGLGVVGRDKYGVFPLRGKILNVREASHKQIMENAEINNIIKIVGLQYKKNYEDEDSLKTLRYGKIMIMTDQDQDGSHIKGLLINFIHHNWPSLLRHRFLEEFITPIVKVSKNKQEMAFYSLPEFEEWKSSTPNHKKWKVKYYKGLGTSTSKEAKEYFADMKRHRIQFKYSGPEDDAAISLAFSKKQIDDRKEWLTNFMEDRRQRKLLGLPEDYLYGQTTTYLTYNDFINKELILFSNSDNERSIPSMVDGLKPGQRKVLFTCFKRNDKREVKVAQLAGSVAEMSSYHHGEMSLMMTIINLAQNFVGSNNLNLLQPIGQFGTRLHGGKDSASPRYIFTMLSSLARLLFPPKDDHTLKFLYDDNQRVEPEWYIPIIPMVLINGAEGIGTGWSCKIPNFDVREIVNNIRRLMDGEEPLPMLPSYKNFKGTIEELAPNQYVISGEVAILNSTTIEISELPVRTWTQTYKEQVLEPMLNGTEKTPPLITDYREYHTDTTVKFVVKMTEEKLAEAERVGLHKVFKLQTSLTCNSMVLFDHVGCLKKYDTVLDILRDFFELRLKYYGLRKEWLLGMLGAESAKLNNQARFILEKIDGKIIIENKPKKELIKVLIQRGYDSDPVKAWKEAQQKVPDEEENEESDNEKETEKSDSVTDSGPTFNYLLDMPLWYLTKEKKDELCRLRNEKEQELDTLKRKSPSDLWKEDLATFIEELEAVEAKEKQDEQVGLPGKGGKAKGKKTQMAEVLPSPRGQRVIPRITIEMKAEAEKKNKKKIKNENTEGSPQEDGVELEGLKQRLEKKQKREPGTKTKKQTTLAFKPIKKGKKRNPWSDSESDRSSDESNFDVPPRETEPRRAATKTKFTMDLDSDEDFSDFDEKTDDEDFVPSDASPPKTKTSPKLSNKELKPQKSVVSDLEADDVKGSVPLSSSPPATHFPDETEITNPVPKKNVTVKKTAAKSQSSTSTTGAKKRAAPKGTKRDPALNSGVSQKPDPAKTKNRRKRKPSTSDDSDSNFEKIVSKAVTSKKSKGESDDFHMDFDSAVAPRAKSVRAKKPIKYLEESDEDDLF

SMILES: c1csc(-c2cc3ccccc3c(N3CCOCC3)n2)c1
inhibition [1]: 0% | inhibition [3]: 0%

SMILES: Cc1ccc2c(N3CCNCC3)nc(-c3cccs3)cc2c1
inhibition [1]: 0% | inhibition [2]: 0% | inhibition [3]: 59% and 59.6%

SMILES: Cc1ccc2cc(-c3cccs3)nc(N3CCOCC3)c2c1
inhibition [2]: 1.1% and 3.7% | inhibition [3]: 71.9% and 77.9% | inhibition [4]: 0% and 5.1%

SMILES: Cc1ccc2cc(-c3cccs3)nc(N3CCNCC3)c2c1
IC50 (T47D; Homo sapiens, T47D, 48 h): 1.14 µM | Activity (HeLa [7]): 18.81% | Activity (HeLa [8]): 5.76% | Activity (HeLa [9]): 68.71% | Activity (HeLa [10]): 65.59% | inhibition [2]: 0% | IC50 (DU-145; Homo sapiens, DU-145, 48 h): 4.15 µM | Activity (HeLa [11]): 6.92% | Activity (HeLa [12]): 1.26% | Activity (HeLa [13]): 49.19% | inhibition [3]: 10.7% | Activity (HeLa [14]): 14.5% | inhibition [4]: 22.1% | IC50 ([15]; Homo sapiens, HCT-15, 48 h): 1.29 µM | Activity (HeLa [16]): 90.48% | Activity (HeLa [17]): 26.67% | Activity (HeLa [18]): 4.72% | IC50 ([19]; Homo sapiens, MCF-10A, 48 h): 5.54 µM | Activity (HeLa [20]): 14.91% | Activity (HeLa [21]): 11.32% | Activity (HeLa [22]): 1.35% | Activity (HeLa [23]): 10.13%

SMILES: c1csc(-c2cc3ccccc3c(N3CCCCC3)n2)c1
inhibition [1]: 0.5% and 1.8% | inhibition [3]: 0% | inhibition [4]: 42.9% and 48.1%

SMILES: c1csc(-c2cc3ccccc3c(N3CCNCC3)n2)c1 [listing 2 of 2 here]
IC50 (T47D; t47d): 9.53 µM | Activity (HeLa [7]): 14.88% | Activity (HeLa [8]): 1.85% | Activity (HeLa [9]): 61.34% | Activity (HeLa [10]): 59.83% | IC50 (DU-145; du-145): 17.6 µM | Activity (HeLa [11]): 4.52% | Activity (HeLa [12]): 1.16% | Activity (HeLa [13]): 67.7% | Activity (HeLa [14]): 16.57% | IC50 ([15]; hct-15): 1.25 µM | Activity (HeLa [16]): 90.21% | Activity (HeLa [17]): 1.77% | Activity (HeLa [18]): 8.71% | IC50 ([19]; mcf-10a): 44.1 µM | Activity (HeLa [20]): 16.28% | Activity (HeLa [21]): 13.11% | Activity (HeLa [22]): 0.72% | Activity (HeLa [23]): 12.03%

Now from value to compound, other results behind:

inhibition [1]: 0% | inhibition [2]: 0.6% and 4.8%
SMILES: c1csc(-c2cc3ccccc3c(N3CCNCC3)n2)c1 [listing 1 of 2 here]

inhibition [1]: 0% | inhibition [3]: 0% | inhibition [4]: 14.6% and 22.5%
SMILES: Nc1nc(-c2cccs2)cc2ccccc12
Activity (HeLa [5]): Dose-dependent effect | Activity (HeLa [6]): Dose-dependent effect

inhibition [2]: 0% | inhibition [3]: 77.5% and 89.6% | inhibition [4]: 3.6% and 13.7%
SMILES: Cc1ccc2cc(-c3cccs3)nc(N3CCCCC3)c2c1

inhibition [1]: 1.7% | inhibition [3]: 0%
SMILES: Cc1ccc2c(N3CCOCC3)nc(-c3cccs3)cc2c1

inhibition [2]: 0% | inhibition [3]: 29.6% and 35.9% | inhibition [4]: 0%
SMILES: Cc1ccc2cc(-c3cccs3)nc(N3CCN(C)CC3)c2c1

inhibition [1]: 1.1% | inhibition [2]: 0%
SMILES: Cc1ccc2c(N3CCCCC3)nc(-c3cccs3)cc2c1

inhibition [1]: 1.1% | inhibition [3]: 0% | inhibition [4]: 68.9%
SMILES: Cc1ccc2c(NCc3ccccc3)nc(-c3cccs3)cc2c1
IC50 (T47D; Homo sapiens, T47D, 48 h): 6.57 µM | IC50 (DU-145; Homo sapiens, DU-145, 48 h): > 50 µM | IC50 ([15]; Homo sapiens, HCT-15, 48 h): 8.62 µM | IC50 ([19]; Homo sapiens, MCF-10A, 48 h): > 50 µM

inhibition [2]: 6.5% | inhibition [4]: 0%
SMILES: CCN1CCN(c2nc(-c3cccs3)cc3ccc(C)cc23)CC1
